Source: ChEMBL document CHEMBL1133538, “7-Deazaadenines bearing polar substituents: structure-activity relationships of new A(1) and A(3) adenosine receptor antagonists” (J Med Chem, 2000)
Converted amounts (≈) assume the structure as drawn.

Key:
Adenosine receptor A1 = target: T1, Adenosine receptor A1 (Rattus norvegicus, UniProt P25099); experiment: Tested for its binding affinity at adenosine A1 receptor in rat brain cortical membrane preparations using [3H]CCPA as a radioligand; format: cell membranes
T1 sequence (P25099 whole entry): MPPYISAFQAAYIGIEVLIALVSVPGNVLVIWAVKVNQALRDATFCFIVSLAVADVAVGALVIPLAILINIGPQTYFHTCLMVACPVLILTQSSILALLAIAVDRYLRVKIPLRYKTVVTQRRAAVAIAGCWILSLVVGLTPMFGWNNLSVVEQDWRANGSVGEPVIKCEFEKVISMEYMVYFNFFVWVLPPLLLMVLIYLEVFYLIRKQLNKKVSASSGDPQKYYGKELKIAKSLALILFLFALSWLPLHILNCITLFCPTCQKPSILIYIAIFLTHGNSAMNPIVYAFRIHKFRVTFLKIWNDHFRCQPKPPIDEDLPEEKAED
Procedure, shortened: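 Rat brain cortical membranes, A1 agonist radioligand [3H]CCPA at 0.5 nM. Compounds dissolved in DMSO, diluted into aqueous buffer, tested at 5-7 concentrations in triplicate, at least three separate experiments.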

Adenosine receptor A2a [1] = target: T2, Adenosine receptor A2a (Rattus norvegicus, UniProt P30543); experiment: Binding affinity at adenosine A2A receptor in rat striatal membrane preparations using [3H]CGS-21680 at a 30 uM; format: cell membranes, Striatum
[2] = target: Adenosine receptor A1 (Homo sapiens) (UniProt P30542); experiment: Binding affinity against adenosine A1 receptor expressed in CHO cells using [3H]CCPA
[3] = Solubility determined in […]-hydrochloride buffer at pH 7.4; format: physicochemical; details: in the assay text read “50 mM” for “50 nM”
Procedure, shortened: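 10 mM DMSO solution diluted 1:100 into 50 mM TRIS-HCl pH 7.4 (1% DMSO), shaken overnight at room temperature to equilibrium, centrifuged at 1000g, supernatant filtered through cotton. Dilutions analysed by HPLC with UV detection, concentration from calibration curves.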

[4] = target: Adenosine receptor A2a (Rattus norvegicus) (UniProt P30543); experiment: Binding affinity against adenosine A2A receptor in rat striatal membrane preparations using [3H]CGS-21680 at 1 uM; format: cell membranes; details: Striatum
Procedure, shortened: (§1)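 Rat striatal membranes, A2A-selective agonist [3H]CGS21680 at 5 nM. Compounds dissolved in DMSO, diluted into aqueous buffer. Value given as percent inhibition of radioligand binding at the single stated concentration.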

[5] = target: T3, Adenosine receptor A1 (Rattus norvegicus) (UniProt P25099); experiment: Ratio between solubility and Ki for A1 adenosine receptor
T3 sequence (whole entry): T1 sequence (P25099 whole entry)

[6] = target: Adenosine receptor A2a (Rattus norvegicus) (UniProt P30543); experiment: Binding affinity against adenosine A2A receptor in rat striatal membrane preparations using [3H]CGS-21680 at 30 uM; format: cell membranes; details: Striatum; procedure, shortened: as §1
[7] = target: Adenosine receptor A2a (Rattus norvegicus) (UniProt P30543); experiment: (§2) Binding affinity against adenosine A2A receptor in rat striatal membrane preparations using [3H]CGS-21680 at 10 uM; format: cell membranes; details: Striatum; procedure, shortened: as §1
Adenosine receptor A2a [8] = target: T2, Adenosine receptor A2a; experiment: as §2; format: cell membranes, Striatum
[9] = target: Adenosine receptor A2a (Rattus norvegicus) (UniProt P30543); experiment: Binding affinity against adenosine A2A receptor in rat striatal membrane preparations using [3H]CGS-21680 at 3 uM; format: cell membranes; details: Striatum; procedure, shortened: as §1
[10] = target: Adenosine receptor A2a (Rattus norvegicus) (UniProt P30543); experiment: Binding affinity against adenosine A2A receptor in rat striatal membrane preparations at 30 uM; format: cell membranes; details: Striatum; procedure, shortened: as §1
[11] = target: T3, Adenosine receptor A1 (Rattus norvegicus); experiment: Binding affinity against adenosine A1 receptor in rat brain cortical membrane preparations using [3H]CCPA at 30 uM; format: cell membranes
Procedure, shortened: (§3)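 Rat brain cortical membranes with [3H]CCPA (0.5 nM) as A1 radioligand. Compounds from DMSO stock diluted into aqueous buffer. Value given as percent inhibition of specific radioligand binding at the single stated concentration.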

[12] = target: T3, Adenosine receptor A1 (Rattus norvegicus); experiment: Binding affinity against adenosine A1 receptor in rat brain cortical membrane preparations using [3H]CCPA at 100 uM; format: cell membranes; procedure, shortened: as §3
[13] = target: Adenosine receptor A2a (Rattus norvegicus) (UniProt P30543); experiment: Binding affinity against adenosine A2A receptor in rat striatal membrane preparations at 10 uM; format: cell membranes; details: Striatum; procedure, shortened: as §1
[14] = target: T3, Adenosine receptor A1 (Rattus norvegicus); experiment: Binding affinity against adenosine A1 receptor in rat brain cortical membrane preparations using [3H]CCPA; format: cell membranes; details: concentration not given here
Procedure, shortened: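 Rat brain cortical membranes, A1 agonist radioligand [3H]CCPA at 0.5 nM. Compounds dissolved in DMSO, diluted into aqueous buffer, tested at 5-7 concentrations in triplicate, at least three separate experiments. IC50 from nonlinear curve fitting, converted to Ki with Cheng-Prusoff using KD 0.2 nM.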

Sequence of Adenosine receptor A2a (Rattus norvegicus) (P30543 whole entry): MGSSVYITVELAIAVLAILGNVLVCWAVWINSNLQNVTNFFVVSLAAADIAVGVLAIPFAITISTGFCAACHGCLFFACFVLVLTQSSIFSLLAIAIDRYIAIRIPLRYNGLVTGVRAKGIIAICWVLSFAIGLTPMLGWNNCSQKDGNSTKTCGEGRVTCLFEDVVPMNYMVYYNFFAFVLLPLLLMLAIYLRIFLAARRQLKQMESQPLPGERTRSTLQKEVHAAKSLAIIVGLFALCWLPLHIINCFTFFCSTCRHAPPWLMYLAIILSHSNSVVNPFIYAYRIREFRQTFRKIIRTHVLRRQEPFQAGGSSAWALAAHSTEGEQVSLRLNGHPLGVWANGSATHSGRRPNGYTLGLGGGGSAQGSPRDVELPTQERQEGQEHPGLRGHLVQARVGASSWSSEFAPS
T2 sequence (P30543 whole entry): as above
Sequence of Adenosine receptor A1 (Homo sapiens) (P30542 whole entry, looked up): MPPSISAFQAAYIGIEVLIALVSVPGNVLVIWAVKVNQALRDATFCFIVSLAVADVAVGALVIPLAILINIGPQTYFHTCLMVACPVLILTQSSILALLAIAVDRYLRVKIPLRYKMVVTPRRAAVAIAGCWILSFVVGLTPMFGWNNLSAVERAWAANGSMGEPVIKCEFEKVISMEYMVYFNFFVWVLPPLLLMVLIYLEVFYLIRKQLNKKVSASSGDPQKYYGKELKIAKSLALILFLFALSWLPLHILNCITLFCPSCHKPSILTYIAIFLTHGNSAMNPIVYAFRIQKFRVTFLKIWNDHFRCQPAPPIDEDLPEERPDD

Cc1c(C)n([C@H](C)c2ccccc2)c2nc(-c3ccncc3)nc(N)c12
Ki (Adenosine receptor A1): 46 nM
Ki (Adenosine receptor A2a [1]): 1300 nM
Ki [2]: 8.8 nM

C[C@@H](c1ccccc1)n1c2ccccc2c2c(N)nc(-c3ccccn3)nc21
solubility [3]: 5 µM (≈ 1.83 µg/mL)
Ki (Adenosine receptor A1): 540 nM
inhibition [4]: 6%
Ratio [5]: 9

Cc1c(C)n([C@H](C)c2ccccc2)c2nc(-c3cccs3)nc(N)c12
Ki (Adenosine receptor A1): 19 nM
Ki (Adenosine receptor A2a [1]): 5400 nM

Cc1c(C)n([C@H](C)c2ccccc2)c2nc(-c3cc[n+]([O-])cc3)nc(N)c12
Ki (Adenosine receptor A1): 490 nM
Ki (Adenosine receptor A2a [1]): 5900 nM

Cc1c(C)n([C@H](C)c2ccccc2)c2nc(-c3ccccc3O)nc(N)c12
Ki (Adenosine receptor A1): 240 nM
inhibition [6]: 46%

Cc1c(C)n([C@H](C)c2ccccc2)c2nc(-c3ccccc3)nc(N[C@@H](C)c3ccccc3)c12
Ki (Adenosine receptor A1): 18300 nM
inhibition [6]: 26%

Cc1nc2nc(-c3ccccc3)[nH]c(N[C@H](C)c3ccccc3)c-2c1C
inhibition [7]: 23%

C[C@H](c1ccccc1)n1c2ccccc2c2c(N)nc(-c3ccncc3)nc21
solubility [3]: 3 µM (≈ 1.1 µg/mL)
Ki (Adenosine receptor A1): 21 nM
Ki (Adenosine receptor A2a [8]): 1850 nM
Ratio [5]: 142

Cc1c(C)n([C@H](C)c2ccccc2)c2nc(-c3ccccc3)nc(N)c12
Ki (Adenosine receptor A2a [8]): 3710 nM

Cc1c(C)n([C@H](C)c2ccccc2)c2nc(-c3ccccn3)nc(N)c12
Ki (Adenosine receptor A1): 2100 nM
inhibition [6]: 43%

CCC(CO)Nc1nc(-c2ccc(Cl)cc2)nc2c1c(C)c(C)n2[C@H](C)c1ccccc1 (stereo partly specified)
solubility [3]: 11.2 µM (≈ 5.03 µg/mL)
Ki (Adenosine receptor A1): 2600 nM
inhibition [6]: 36%
Ratio [5]: 4

Cc1[nH]c2nc(C(C)c3ccccc3)nc(N)c2c1C (stereo unspecified)
Ki (Adenosine receptor A1): 6840 nM
inhibition [7]: 10%

C[C@H](c1ccccc1)n1c2ccccc2c2c(N)nc(-c3cccs3)nc21
Ki (Adenosine receptor A1): 36 nM
inhibition [9]: 32%

C[C@@H](c1ccccc1)n1c2c(c3c(N)nc(-c4ccccn4)nc31)CCCC2
Ki (Adenosine receptor A1): 12500 nM
inhibition [10]: 38%

Cc1c(C)n([C@H](C)c2ccccc2)c2nc(C(C)c3ccccc3)nc(N)c12 (stereo partly specified)
inhibition [6]: 38%
inhibition [11]: 33%

Nc1nc(-c2cccnc2)nc2c1c1c(n2-c2ccccc2)CCCC1
inhibition [6]: 44%

C[C@H](c1ccccc1)n1c2c(c3c(N)nc(-c4cc[n+]([O-])cc4)nc31)CCCC2
Ki (Adenosine receptor A1): 1850 nM
inhibition [10]: 50%

Cc1c(C)n([C@H](C)c2ccccc2)c2nc(-c3ccccc3)nc(NCCN)c12
solubility [3]: 24.2 µM (≈ 9.33 µg/mL)
Ki (Adenosine receptor A1): 3580 nM
inhibition [6]: 2%
Ratio [5]: 7

C[C@H](c1ccccc1)n1c2ccccc2c2c(N)nc(-c3cccnc3)nc21
Ki (Adenosine receptor A1): 92 nM
inhibition [7]: 47%

Cc1c(C)n([C@H](C)c2ccccc2)c2nc(-c3cccnc3)nc(N)c12
inhibition [6]: 3%
inhibition [12]: 35%

Nc1nc(-c2ccncc2)nc2c1c1c(n2-c2ccccc2)CCCC1
Ki (Adenosine receptor A1): 600 nM
inhibition [13]: 28%

Cc1c(C)n([C@H](C)c2ccccc2)c2nc(-c3ccccc3)nc(NC3CCCC3)c12
inhibition [6]: 19%
inhibition [11]: 41%

COc1ccccc1-c1nc(N)c2c(C)c(C)n([C@H](C)c3ccccc3)c2n1
inhibition [6]: 14%
inhibition [11]: 38%

CCC(CO)Nc1nc(-c2ccccc2)nc2c1c(C)c(C)n2C1CCCC1 (stereo unspecified)
solubility [3]: 13.2 µM (≈ 5 µg/mL)
Ki (Adenosine receptor A1): 1240 nM
inhibition [6]: 22%
Ratio [5]: 11

Cc1c(C)n([C@H](C)c2ccccc2)c2nc(-c3cnccn3)nc(N)c12
Ki (Adenosine receptor A1): 560 nM
Ki (Adenosine receptor A2a [1]): 6600 nM

Nc1nc(-c2ccccn2)nc2c1c1c(n2-c2ccccc2)CCCC1
Ki (Adenosine receptor A1): 8900 nM
inhibition [6]: 42%

Cc1c(C)n([C@H](C)c2ccccc2)c2nc(-c3ccco3)nc(N)c12
Ki (Adenosine receptor A1): 16 nM
Ki (Adenosine receptor A2a [1]): 490 nM

C[C@H](c1ccccc1)n1c2c(c3c(N)nc(-c4cccnc4)nc31)CCCC2
Ki (Adenosine receptor A1): 1300 nM
inhibition [10]: 46%

C[C@@H](c1ccccc1)n1c2c(c3c(N)nc(-c4ccncc4)nc31)CCCC2
inhibition [14]: 8%
inhibition [10]: 2%
